Measured values as given in ChEMBL document CHEMBL1177835, “A note to the biological activity of benzoxazine derivatives containing the thioxo group” (Eur J Med Chem, 2010).
Converted amounts (≈) assume the structure as drawn.

Key:
Mycobacterium kansasii [1] = assay: Antimycobacterial activity against Mycobacterium kansasii CNCTC My 235/80 after 14 days by microdilution method; type: functional; details: CNCTC My 235/80, 336 h
Summary of the method: (§1)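 Dilution micromethod for MIC; compounds added to medium as DMSO solutions. Each strain also inoculated onto Löwenstein–Jensen medium to control inoculum sterility and growth. Strain 6509/96 is a clinical isolate; CNCTC strains from the Czech national type culture collection.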

[2] = test system: Mycobacterium tuberculosis; assay: Antimycobacterial activity against Mycobacterium tuberculosis CNCTC My 331/88 after 14 days by microdilution method; type: functional; details: CNCTC My 331/88, 336 h
Summary of the method: (§2)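 MIC determined by a dilution micromethod. Strains came from the Czech National Collection of Type Cultures, Prague. Compounds were added to the medium as DMSO solutions. Each inoculum was also plated in parallel on Löwenstein–Jensen medium to check its sterility and growth. The M. avium strain is identical with ATCC 25291 and resistant to INH.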

Mycobacterium avium [3] = assay: Antimycobacterial activity against Mycobacterium avium CNCTC My 330/88 after 21 days by microdilution method; type: functional; details: CNCTC My 330/88, 504 h; summary of the method: as §2
Mycobacterium kansasii [4] = assay: Antimycobacterial activity against Mycobacterium kansasii 6509/96 after 14 days by microdilution method; type: functional; details: 6509/96, 336 h; summary of the method: as §1
Mycobacterium kansasii [5] = assay: Antimycobacterial activity against Mycobacterium kansasii 6509/96 after 21 days by microdilution method; type: functional; details: 6509/96, 504 h; summary of the method: as §1
HUVEC = assay: Antiproliferative activity against HUVEC after 72 hrs by using methylene blue staining; type: cell-based; details: human
Summary of the method: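 HUVEC in culture medium with ultraglutamine, gentamicin, 10% heat-inactivated FBS, 37 °C. Harvested in log phase by trypsinization; about 10,000 cells/well. Compounds in DMSO, diluted in DMEM, incubated 72 h at 37 °C, 5% CO2. Cells then glutaraldehyde-fixed, stained with 0.05% methylene blue for 15 min, eluted with 0.33 N HCl, OD 660 nm. GI50 taken at 50% intersection versus untreated control.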

[6] = test system: Mycobacterium tuberculosis; assay: Antimycobacterial activity against Mycobacterium tuberculosis CNCTC My 331/88 after 21 days by microdilution method; type: functional; details: CNCTC My 331/88, 504 h; summary of the method: as §2
K562 = assay: Antiproliferative activity against human K562 cells after 72 hrs by celltiter-blue assay; type: functional, cell-based
Summary of the method: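 K-562 grown in RPMI 1640 with ultraglutamine, gentamicin, 10% heat-inactivated FBS at 37 °C; about 10,000 cells/well. Compounds dissolved in DMSO and diluted in DMEM, incubated 72 h at 37 °C, 5% CO2. Viability read by CellTiter-Blue resazurin reduction. GI50 taken where the dose-response curve crosses 50% of untreated control.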

HeLa = assay: Cytotoxicity against human HeLa cells after 72 hrs by using methylene blue staining; type: functional, cell-based
Summary of the method: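 HeLa cells in RPMI 1640 with supplements, preincubated 48 h without compound. Compound dilutions were then applied to subconfluent monolayers for 72 h at 37 °C, 5% CO2. Cells were glutaraldehyde-fixed, stained with 0.05% methylene blue, eluted with 0.33 N HCl and read at OD 660 nm. CC50 taken at 50% intersection versus negative control.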

Mycobacterium avium [7] = assay: Antimycobacterial activity against Mycobacterium avium CNCTC My 330/88 after 14 days by microdilution method; type: functional; details: CNCTC My 330/88, 336 h; summary of the method: as §2
Mycobacterium kansasii [8] = assay: Antimycobacterial activity against Mycobacterium kansasii CNCTC My 235/80 after 21 days by microdilution method; type: functional; details: CNCTC My 235/80, 504 h; summary of the method: as §1

Cc1ccc2oc(=O)n(Cc3ccccc3)c(=S)c2c1
MIC (Mycobacterium kansasii [1]): 1 µM (≈ 0.283 µg/mL) | MIC [2]: 1 µM (≈ 0.283 µg/mL) | MIC (Mycobacterium avium [3]): 2 µM (≈ 0.567 µg/mL) | MIC (Mycobacterium kansasii [4]): 1 µM (≈ 0.283 µg/mL) | MIC (Mycobacterium kansasii [5]): 2 µM (≈ 0.567 µg/mL) | Activity (HUVEC): Toxic | MIC [6]: 1 µM (≈ 0.283 µg/mL) | Activity (K562): Toxic | Activity (HeLa): Toxic | MIC (Mycobacterium avium [7]): 2 µM (≈ 0.567 µg/mL) | MIC (Mycobacterium kansasii [8]): 2 µM (≈ 0.567 µg/mL)

Cc1ccc2oc(=O)n(Cc3ccccc3)c(=O)c2c1
MIC (Mycobacterium kansasii [1]): 62.5 µM (≈ 16.7 µg/mL) | MIC [2]: 32 µM (≈ 8.55 µg/mL) | MIC (Mycobacterium avium [3]): 62.5 µM (≈ 16.7 µg/mL) | MIC (Mycobacterium kansasii [4]): 62.5 µM (≈ 16.7 µg/mL) | MIC (Mycobacterium kansasii [5]): 125 µM (≈ 33.4 µg/mL) | Activity (HUVEC): Toxic | MIC [6]: 62.5 µM (≈ 16.7 µg/mL) | Activity (K562): Toxic | Activity (HeLa): Toxic | MIC (Mycobacterium avium [7]): 32 µM (≈ 8.55 µg/mL) | MIC (Mycobacterium kansasii [8]): 62.5 µM (≈ 16.7 µg/mL)

S=c1oc2ccccc2c(=S)n1Cc1ccc(Cl)c(Cl)c1
MIC (Mycobacterium kansasii [1]): 4 µM (≈ 1.42 µg/mL) | MIC [2]: 1 µM (≈ 0.354 µg/mL) | MIC (Mycobacterium avium [3]): 0.5 µM (≈ 0.177 µg/mL) | MIC (Mycobacterium kansasii [4]): 4 µM (≈ 1.42 µg/mL) | MIC (Mycobacterium kansasii [5]): 4 µM (≈ 1.42 µg/mL) | MIC [6]: 2 µM (≈ 0.709 µg/mL) | MIC (Mycobacterium avium [7]): 0.5 µM (≈ 0.177 µg/mL) | MIC (Mycobacterium kansasii [8]): 4 µM (≈ 1.42 µg/mL)

O=c1oc2c(Cl)cc(Cl)cc2c(=S)n1Cc1ccc(Cl)c(Cl)c1
MIC (Mycobacterium kansasii [1]): 16 µM (≈ 6.51 µg/mL) | MIC [2]: 2 µM (≈ 0.814 µg/mL) | MIC (Mycobacterium avium [3]): 4 µM (≈ 1.63 µg/mL) | MIC (Mycobacterium kansasii [4]): 16 µM (≈ 6.51 µg/mL) | MIC (Mycobacterium kansasii [5]): 16 µM (≈ 6.51 µg/mL) | Activity (HUVEC): Toxic | MIC [6]: 2 µM (≈ 0.814 µg/mL) | Activity (K562): Toxic | Activity (HeLa): Toxic | MIC (Mycobacterium avium [7]): 4 µM (≈ 1.63 µg/mL) | MIC (Mycobacterium kansasii [8]): 16 µM (≈ 6.51 µg/mL)

S=c1oc2ccccc2c(=S)n1Cc1ccccc1
MIC (Mycobacterium kansasii [1]): 2 µM (≈ 0.571 µg/mL) | MIC [2]: 1 µM (≈ 0.285 µg/mL) | MIC (Mycobacterium avium [3]): 1 µM (≈ 0.285 µg/mL) | MIC (Mycobacterium kansasii [4]): 1 µM (≈ 0.285 µg/mL) | MIC (Mycobacterium kansasii [5]): 2 µM (≈ 0.571 µg/mL) | MIC [6]: 1 µM (≈ 0.285 µg/mL) | MIC (Mycobacterium avium [7]): 1 µM (≈ 0.285 µg/mL) | MIC (Mycobacterium kansasii [8]): 2 µM (≈ 0.571 µg/mL)

S=c1oc2ccc(Cl)cc2c(=S)n1Cc1ccc(Cl)c(Cl)c1
MIC (Mycobacterium kansasii [1]): 32 µM (≈ 12.4 µg/mL) | MIC [2]: 4 µM (≈ 1.55 µg/mL) | MIC (Mycobacterium avium [3]): 32 µM (≈ 12.4 µg/mL) | MIC (Mycobacterium kansasii [4]): 32 µM (≈ 12.4 µg/mL) | MIC (Mycobacterium kansasii [5]): 32 µM (≈ 12.4 µg/mL) | MIC [6]: 8 µM (≈ 3.11 µg/mL) | MIC (Mycobacterium avium [7]): 16 µM (≈ 6.22 µg/mL) | MIC (Mycobacterium kansasii [8]): 32 µM (≈ 12.4 µg/mL)

O=c1oc2ccccc2c(=O)n1Cc1ccc(Cl)c(Cl)c1
MIC (Mycobacterium kansasii [1]): 62.5 µM (≈ 20.1 µg/mL) | MIC [2]: 32 µM (≈ 10.3 µg/mL) | MIC (Mycobacterium avium [3]): 32 µM (≈ 10.3 µg/mL) | MIC (Mycobacterium kansasii [4]): 62.5 µM (≈ 20.1 µg/mL) | MIC (Mycobacterium kansasii [5]): 62.5 µM (≈ 20.1 µg/mL) | Activity (HUVEC): Toxic | MIC [6]: 32 µM (≈ 10.3 µg/mL) | Activity (K562): Toxic | Activity (HeLa): Toxic | MIC (Mycobacterium avium [7]): 32 µM (≈ 10.3 µg/mL) | MIC (Mycobacterium kansasii [8]): 62.5 µM (≈ 20.1 µg/mL)

O=c1oc2ccc(Br)cc2c(=S)n1Cc1ccc(Cl)c(Cl)c1
MIC (Mycobacterium kansasii [1]): 16 µM (≈ 6.67 µg/mL) | MIC [2]: 2 µM (≈ 0.834 µg/mL) | MIC (Mycobacterium avium [3]): 8 µM (≈ 3.34 µg/mL) | MIC (Mycobacterium kansasii [4]): 16 µM (≈ 6.67 µg/mL) | MIC (Mycobacterium kansasii [5]): 16 µM (≈ 6.67 µg/mL) | Activity (HUVEC): Toxic | MIC [6]: 4 µM (≈ 1.67 µg/mL) | Activity (K562): Toxic | Activity (HeLa): Toxic | MIC (Mycobacterium avium [7]): 8 µM (≈ 3.34 µg/mL) | MIC (Mycobacterium kansasii [8]): 16 µM (≈ 6.67 µg/mL)

O=c1oc2ccc(Cl)cc2c(=S)n1Cc1ccc(Cl)c(Cl)c1
MIC (Mycobacterium kansasii [1]): 62.5 µM (≈ 23.3 µg/mL) | MIC [2]: 32 µM (≈ 11.9 µg/mL) | MIC (Mycobacterium avium [3]): 62.5 µM (≈ 23.3 µg/mL) | MIC (Mycobacterium kansasii [4]): 62.5 µM (≈ 23.3 µg/mL) | MIC (Mycobacterium kansasii [5]): 62.5 µM (≈ 23.3 µg/mL) | Activity (HUVEC): Toxic | MIC [6]: 32 µM (≈ 11.9 µg/mL) | Activity (K562): Toxic | Activity (HeLa): Toxic | MIC (Mycobacterium avium [7]): 62.5 µM (≈ 23.3 µg/mL) | MIC (Mycobacterium kansasii [8]): 62.5 µM (≈ 23.3 µg/mL)

O=c1oc2ccc(Br)cc2c(=O)n1Cc1ccc(Cl)c(Cl)c1
MIC (Mycobacterium kansasii [1]): 62.5 µM (≈ 25.1 µg/mL) | MIC [2]: 32 µM (≈ 12.8 µg/mL) | MIC (Mycobacterium avium [3]): 32 µM (≈ 12.8 µg/mL) | MIC (Mycobacterium kansasii [4]): 62.5 µM (≈ 25.1 µg/mL) | MIC (Mycobacterium kansasii [5]): 62.5 µM (≈ 25.1 µg/mL) | Activity (HUVEC): Toxic | MIC [6]: 32 µM (≈ 12.8 µg/mL) | Activity (K562): Toxic | Activity (HeLa): Toxic | MIC (Mycobacterium avium [7]): 32 µM (≈ 12.8 µg/mL) | MIC (Mycobacterium kansasii [8]): 62.5 µM (≈ 25.1 µg/mL)

O=c1oc2ccc(Cl)cc2c(=S)n1Cc1ccccc1
MIC (Mycobacterium kansasii [1]): 8 µM (≈ 2.43 µg/mL) | MIC [2]: 1 µM (≈ 0.304 µg/mL) | MIC (Mycobacterium avium [3]): 8 µM (≈ 2.43 µg/mL) | MIC (Mycobacterium kansasii [4]): 4 µM (≈ 1.22 µg/mL) | MIC (Mycobacterium kansasii [5]): 4 µM (≈ 1.22 µg/mL) | Activity (HUVEC): Toxic | MIC [6]: 2 µM (≈ 0.608 µg/mL) | Activity (K562): Toxic | Activity (HeLa): Toxic | MIC (Mycobacterium avium [7]): 4 µM (≈ 1.22 µg/mL) | MIC (Mycobacterium kansasii [8]): 8 µM (≈ 2.43 µg/mL)

CO[C@H]1/C=C/O[C@@]2(C)Oc3c(C)c(O)c4c(O)c(c(/C=N/N5CCN(C)CC5)c(O)c4c3C2=O)NC(=O)/C(C)=C\C=C\[C@H](C)[C@H](O)[C@@H](C)[C@@H](O)[C@@H](C)[C@H](OC(C)=O)[C@@H]1C [RIFAMPIN]
MIC (Mycobacterium kansasii [1]): 0.25 µM (≈ 0.206 µg/mL) | MIC [2]: 0.25 µM (≈ 0.206 µg/mL) | MIC (Mycobacterium avium [3]): 65 µM (≈ 53.5 µg/mL) | MIC (Mycobacterium kansasii [4]): 0.125 µM (≈ 0.103 µg/mL) | MIC (Mycobacterium kansasii [5]): 0.25 µM (≈ 0.206 µg/mL) | MIC [6]: 0.5 µM (≈ 0.411 µg/mL) | MIC (Mycobacterium avium [7]): 16 µM (≈ 13.2 µg/mL) | MIC (Mycobacterium kansasii [8]): 0.25 µM (≈ 0.206 µg/mL)

O=c1oc2ccc(Cl)cc2c(=O)n1Cc1ccc(Cl)c(Cl)c1
MIC (Mycobacterium kansasii [1]): 62.5 µM (≈ 22.3 µg/mL) | MIC [2]: 16 µM (≈ 5.71 µg/mL) | MIC (Mycobacterium avium [3]): 32 µM (≈ 11.4 µg/mL) | MIC (Mycobacterium kansasii [4]): 62.5 µM (≈ 22.3 µg/mL) | MIC (Mycobacterium kansasii [5]): 62.5 µM (≈ 22.3 µg/mL) | Activity (HUVEC): Toxic | MIC [6]: 16 µM (≈ 5.71 µg/mL) | Activity (K562): Toxic | Activity (HeLa): Toxic | MIC (Mycobacterium avium [7]): 16 µM (≈ 5.71 µg/mL) | MIC (Mycobacterium kansasii [8]): 62.5 µM (≈ 22.3 µg/mL)
